Some results are limits rather than exact numbers.

One experiment has as its system L02. The experiment can be described thus: Cytotoxicity against human HL-7702 cells assessed as cell growth inhibition after 48 hrs by MTT assay. It counts as cell-based. The conditions noted are these: L02, 48 h. In a few lines: (§1)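 Adherent cells seeded at 5000/well, left 16−24 h, then exposed 48 h at 37 °C, 5% CO2 in RPMI with 10% FBS. Medium refreshed, MTT added for 4 h at 37 °C, medium removed, formazan dissolved in DMSO, OD570 read. IC50 taken as concentration inhibiting growth by 50%; triplicate.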
Background: Tetrazolium dyes change colour on reduction, which living cells bring about.

Another experiment relates to A549. The experiment can be described thus: Cytotoxicity against human A549 cells assessed as cell growth inhibition after 48 hrs by MTT assay. The experiment is classed as functional, cell-based. The conditions noted are these: A549, 48 h. In a few lines: as §1
In the next experiment the test system is K562. Description: Cytotoxicity against human K562 cells assessed as cell growth inhibition after 48 hrs by MTT assay. It counts as functional, cell-based. Particulars: K562, 48 h. In a few lines: (§2)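 Suspension cells seeded at 5000/well (HL-60 in IMDM, K562 in RPMI, both with 10% FBS) and treated. MTT then added for 4 h at 37 °C; plates centrifuged at 3000 rpm for 30 min, medium removed, DMSO added, OD570 read. IC50 taken as concentration giving 50% growth inhibition; triplicate.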

For the next experiment, the system named is HepG2. The experiment can be described thus: Cytotoxicity against human HepG2 cells assessed as cell growth inhibition after 48 hrs by MTT assay. It counts as functional, cell-based. Particulars: HepG2, 48 h. In a few lines: as §1
Another experiment has as its system HL-60. Description: Cytotoxicity against human HL60 cells assessed as cell growth inhibition after 48 hrs by MTT assay. It counts as functional, cell-based. The conditions noted are these: HL-60, 48 h. In a few lines:
as §2

For the next experiment, the system named is ECa-109 cell line. The experiment can be described thus: Cytotoxicity against human ECA109 cells assessed as cell growth inhibition after 48 hrs by MTT assay. The conditions noted are these: ECa-109, 48 h. It counts as functional, cell-based. In a few lines: as §1

Usually IC50 stands for the concentration that inhibits the measured activity by half. As for `C=C(C)[C@@H]1CC[C@]2(COC(=O)CCCC[P+](c3ccccc3)(c3ccccc3)c3ccccc3)CC[C@]3(C)[C@H](CC[C@@H]4[C@@]5(C)CC[C@H](OC(C)=O)C(C)(C)[C@@H]5CC[C@]43C)[C@@H]12`, the IC50 amounted to 7.18 µM with L02; 0.83 µM in the experiment with A549; 0.62 µM in the experiment with K562; 2.42 µM in the experiment with HepG2; 0.58 µM in the experiment on HL-60; 1.41 µM in the experiment with ECa-109 cell line.
In the case of `C=C(C)[C@@H]1CC[C@]2(C(=O)OCC)CC[C@]3(C)[C@H](CC[C@@H]4[C@@]5(C)CC[C@H](OC(=O)CCCC[P+](c6ccccc6)(c6ccccc6)c6ccccc6)C(C)(C)[C@@H]5CC[C@]43C)[C@@H]12`, the half-inhibitory concentration (IC50) turned out to be 7.85 µM with L02; 4.79 µM in the experiment with A549; 4.03 µM with K562; 4.54 µM in the experiment with HepG2; 2.75 µM in the experiment on HL-60; 6.04 µM in the experiment on ECa-109 cell line.
`O=C(O)CCCC[P+](c1ccccc1)(c1ccccc1)c1ccccc1`: the IC50 with L02 was greater than 200 µM; in the experiment with A549 it was 172 µM; in the experiment with K562 it was greater than 200 µM; in the experiment with HepG2, 158 µM; in the experiment with HL-60, 118 µM; in the experiment with ECa-109 cell line, 112 µM.
For the compound `C=C(C)[C@@H]1CC[C@]2(C(=O)OC)CC[C@]3(C)[C@H](CC[C@@H]4[C@@]5(C)CC[C@H](OC(=O)CCCC[P+](c6ccccc6)(c6ccccc6)c6ccccc6)C(C)(C)[C@@H]5CC[C@]43C)[C@@H]12`, the IC50 in the experiment with L02 amounted to 6.3 µM; in the experiment on A549, 4.99 µM; with K562, 3.58 µM; in the experiment on HepG2, 4.35 µM; in the experiment on HL-60, 3.11 µM; with ECa-109 cell line it was 4.75 µM.

The values above are taken from ChEMBL document CHEMBL4011654, “Mitochondria-Targeted Lupane Triterpenoid Derivatives and Their Selective Apoptosis-Inducing Anticancer Mechanisms” (J Med Chem, 2017).
